Results from ChEMBL document CHEMBL1158886, “Melophlins C-O, thirteen novel tetramic acids from the marine sponge Melophlus sarassinorum” (J Nat Prod, 2003).
In brackets after ≈: the same amount, converted by molar mass. Activity calls are given as the source filed them. The calls are words filed in the database; no cut-off is given here.

Key:
[1] = system: TF-1; assay: Cytotoxicity against human TF1 cells; assay type: functional, cell-based
[2] = system: HeLa; assay: Cytotoxicity against human HeLa cells; assay type: functional, cell-based
[3] = system: Artemia salina; assay: Toxicity against Artemia salina; assay type: organism-based
[4] = system: Candida albicans; assay: Antimicrobial activity against Candida albicans at 5 and 10 ug after 24 hrs by agar diffusion method; assay type: functional, organism-based
In short: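 Disks (5 mm) carrying 5 or 10 µg of compound in MeOH were placed on YPD agar plates inoculated with C. albicans. Inhibition zones were read after 24 h at 27 °C. Solvent-only disks served as controls.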

[5] = system: Staphylococcus aureus; assay: Antimicrobial activity against Staphylococcus aureus ATCC 25923 at 5 and 10 ug after 24 hrs by agar diffusion method; assay type: functional, organism-based
In short: (§1)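 Paper disks (5 mm) loaded with 5 or 10 µg of compound in MeOH, set on LB agar plates seeded with the test bacterium. Incubated 24 h at 37 °C, then inhibition zone diameters recorded. Disks carrying solvent only served as controls.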

[6] = system: Bacillus subtilis; assay: Antimicrobial activity against Bacillus subtilis 168 at 5 and 10 ug after 24 hrs by agar diffusion method; assay type: functional, organism-based; in short: as §1

SMILES | Activity [1] | Activity [2] | IC50 [3] [µg/mL] | Activity [4] | Activity [5] | Activity [6]
CC(C)CCCCCCCCC/C(O)=C1\C(=O)C(C)N(C)C1=O (configuration not stated) | inactive | inactive |  |  |  | 
CC(C)CCCCCCCCCCC/C(O)=C1\C(=O)CN(C)C1=O | inactive | inactive |  |  |  | 
CC(C)CCCCCCCCCCCC/C(O)=C1\C(=O)CN(C)C1=O | inactive | inactive |  |  |  | 
CCC(C)CCCCCCCC/C(O)=C1\C(=O)C(C)N(C)C1=O (configuration not stated) | inactive | inactive |  |  |  | 
CCCCCCCCCCC/C(O)=C1\C(=O)C(C)N(C)C1=O (configuration not stated) | inactive | inactive |  |  |  | 
CCCCCCCC(C)CCC/C(O)=C1\C(=O)C(C)N(C)C1=O (configuration not stated) [MELOPHLIN C] | inactive | inactive | 36.6 (≈ 113 µM) | Active | Active | Active
CCCCCCCCCCCCC/C(O)=C1\C(=O)CN(C)C1=O [MELOPHLIN G] | inactive | inactive | 48.8 (≈ 151 µM) |  |  | 
CCC(C)CCCCCCCCCC/C(O)=C1\C(=O)CN(C)C1=O (configuration not stated) [MELOPHLIN I] | inactive | inactive | 52.6 (≈ 156 µM) |  |  | 
